The results in this text go back to ChEMBL document CHEMBL1125870, “Chemical and biological studies on a series of lipid-soluble (trans-(R,R)- and -(S,S)-1,2-diaminocyclohexane)platinum(II) complexes incorporated in liposomes” (J Med Chem, 1991).

The species named for data set [1] is Rattus norvegicus. The experiment in a line: Compound was tested for the subacute single dose from the toxicity studies in rats. It counts as organism-based. Conditions: in vivo.
Data set [2] concerns Mus musculus. Description: Compound was tested for its efficacy against L1210 / cisplatin Leukemia in mice at a dose of 5 mg/kg through intraperitoneal route.(Treatment schedule day is 1,5,9). In kind it is functional, organism-based. More on the design: dose 5 mg/kg. Put shortly:
(§1)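 L1210/cisplatin cells (NCI repository) passaged weekly ip in BDF1 mice. Groups of six B6D2F1 mice, 20-25 g, inoculated ip with 10^6 cells on day 0, then given liposomal Pt (DMPC:DMPG 7:3 multilamellar vesicles in 0.9% NaCl) or cisplatin ip on days 1, 5 and 9. Read-out %T/C = median survival treated/control ×100; study ended day 60; average of two experiments.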

In data set [3] the test system is Mus musculus. The experiment in a line: Compound was tested for its efficacy against L1210 Leukemia in mice at a dose of 25 mg/kg through intraperitoneal route.(Treatment schedule day is 1). It counts as functional, organism-based. Further details: dose 25 mg/kg. The procedure, abridged: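 Six B6D2F1 mice per group, 20-25 g, inoculated ip with 10^6 L1210/0 cells on day 0. A single ip dose of liposomal Pt (DMPC:DMPG 7:3 multilamellar vesicles in 0.9% NaCl) was given on day 1; doses of 12.5, 25 and 50 mg/kg were tested. %T/C = median survival treated/control ×100; study ended day 60; mean of three experiments.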

The subject of data set [4] is Mus musculus. Description: Compound was tested for its efficacy against L1210 Leukemia in mice at a dose of 5 mg/kg through intraperitoneal route.(Treatment schedule day is 1,5,9). It counts as functional, organism-based. Further details: dose 5 mg/kg.
The subject of data set [5] is Mus musculus. The experiment in a line: Compound was tested for its efficacy against L1210 / cisplatin Leukemia in mice at a dose of 25 mg/kg through intraperitoneal route.(Treatment schedule day is 1,5,9). Further details: dose 25 mg/kg. It counts as functional, organism-based. Put shortly:
as §1

Data set [6] concerns Mus musculus. The experiment in a line: Compound was tested for its efficacy against L1210 Leukemia in mice at a dose of 25 mg/kg through intraperitoneal route.(Treatment schedule day is 1,5,9). In kind it is functional, organism-based. More on the design: dose 25 mg/kg. The procedure, abridged: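 L1210/0 leukemia passaged weekly ip in BDF1 mice. Six B6D2F1 mice per group (20-25 g) received 10^6 cells ip on day 0. Liposomal Pt (DMPC:DMPG 7:3 MLVs in 0.9% NaCl) or cisplatin was given ip on days 1, 5, 9; doses tested 12.5, 25, 50 mg/kg. Optimal dose is the highest %T/C without toxic deaths. %T/C is from median survival; study ended day 60; average of two experiments.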

The species named for data set [7] is Rattus norvegicus. Description: Compound was tested for the subacute single dose from the toxicity studies in rats. In kind it is organism-based. As to conditions: in vivo.

CISPLATIN [listing 1 of 2 here]: the LD50 (usually the dose at which mortality reaches 50%) in the data set filed under Rattus norvegicus [1] was 17.5 mg/kg.
As for CISPLATIN [listing 2 of 2 here], the T/C (commonly the ratio of treated to control) in the data set with Mus musculus [2] came to 112%; with Mus musculus [3] it was 175%; in the data set on Mus musculus [4] it was 220%.
Turning to “Liposomal preparation of (ttans-(R,R)-dach)Pt complex containing isomeric mixture of neodecanoic acid (L-NDDP) [listing 1 of 2 here]”, the LD50 in the data set listed under Rattus norvegicus [1] stood at 54 mg/kg.
“Liposomal preparation of (ttans-(R,R)-dach)Pt complex containing isomeric mixture of neodecanoic acid (L-NDDP) [listing 2 of 2 here]”: the T/C in the data set with Mus musculus [5] was 200%; with Mus musculus [3], 187%; in the data set on Mus musculus [6], 312%.
For “Pt (2,2-diethyl-4-methylpentanoato)2((R,R)-dach) [listing 1 of 2 here]”, the LD50 in the data set listed under Rattus norvegicus [1] worked out at 62.3 mg/kg.
Regarding “Pt (2,2-diethyl-4-methylpentanoato)2((R,R)-dach) [listing 2 of 2 here]”, the T/C was found to be 185% in the data set on Mus musculus [5], 225% with Mus musculus [3] and 257% with Mus musculus [6].
Regarding “Pt (2,2-diethyl-4-methylpentanoato)2((S,S)-dach) [listing 1 of 2 here]”, the LD50 in the data set filed under Rattus norvegicus [7] was determined as 81 mg/kg.
Substance “Pt (2,2-diethyl-4-methylpentanoato)2((S,S)-dach) [listing 2 of 2 here]” registered a T/C in the data set on Mus musculus [3] of 160%.
“Pt (2,2-diethylhexanoato)2((R,R)-dach) [listing 1 of 2 here]” displayed a 50% lethal dose (LD50) in the data set filed under Rattus norvegicus [1] of 80.8 mg/kg.
Consider “Pt (2,2-diethylhexanoato)2((R,R)-dach) [listing 2 of 2 here]”, for which the T/C with Mus musculus [5] was determined as 231%; with Mus musculus [3], 253%; with Mus musculus [6] it was 257%.
On to “Pt (2,2-diethylhexanoato)2((S,S)-dach) [listing 1 of 2 here]”, for which the LD50 in the data set filed under Rattus norvegicus [1] is 104 mg/kg.
On to “Pt (2,2-diethylhexanoato)2((S,S)-dach) [listing 2 of 2 here]”, for which the T/C in the data set with Mus musculus [3] was determined as 190%.
For the substance “Pt (2,2-dimethyl-4-ethylhexanoato)2((R,R)-dach)”, in the data set with Mus musculus [3], the T/C worked out at 212%.
With “Pt (2,2-dimethyloctanoato)2((R,R)-dach) [listing 1 of 2 here]”, the LD50 in the data set listed under Rattus norvegicus [1] turned out to be 94.5 mg/kg.
Turning to “Pt (2,2-dimethyloctanoato)2((R,R)-dach) [listing 2 of 2 here]”, the T/C turned out to be 355% in the data set on Mus musculus [5], 234% with Mus musculus [3] and 257% in the data set on Mus musculus [6].
On to “Pt (2,2-dimethyloctanoato)2((S,S)-dach) [listing 1 of 2 here]”, for which the LD50 in the data set filed under Rattus norvegicus [1] was found to be 87 mg/kg.
In the case of “Pt (2,2-dimethyloctanoato)2((S,S)-dach) [listing 2 of 2 here]”, the T/C in the data set on Mus musculus [3] was 150%.
